First the molecules themselves.
B1: tRNA (parent)
chain: GUUCCGUUGGCGUAAUGGUAACGCGUCUCCCUCCUAAGGAGAAGACUGCGGGUUCGAGUCCCGUACGGAACG

37 variants from the RNAGym collection of RNA variant scans (doi:10.1126/science.aae0568) can be followed below.

Fewer inactive variants are shown than the library holds.

Variants of B1 are the subject of this series. The series can be described thus: yeast fitness relative to wild type (ratio to wild type); higher = fitter; tRNA-Arg(CCU), competitive growth, 37 C, YPD. In short, it runs like this:
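For this measurement, the tRNA-Arg(CCU) gene was varied by chemical synthesis at a 3% per-site mutation rate across 69 sites, and each variant was placed at the native genomic locus in Saccharomyces cerevisiae. The pooled strains went through a 24-hour competition in YPD at 37°C in six parallel replicates, with amplicons from start and end populations read by 100-nucleotide paired-end sequencing. Darwinian fitness relative to wild type followed from the change in each genotype's frequency. Genotypes needed ≥ 100 starting reads, and estimates < 0.5 were set to 0.5.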
Regarding GUUCCGUUGGAGUAAUGGUAACGGGUCUCUUUCCUAAGGAGAAGACUGCGGGUUCGAGUCUCGUACCGAACG [C11A C24G C30U C31U C61U G67C], the yeast fitness was at most 0.5.

Turning to GGUCCGUUGGCGUAAUGGUAACGCGUCUCCCUCCUAAGGAGAAGACUCCGGGUUCGAGUCCCGUAUGGAACG [U2G G48C C66U], the yeast fitness amounted to 0.519.

Regarding GUUCCGGUGGCGUAAUGGUAACGCGUCUCCCUCCUACGGAGAAGACUGCGGGUUCGAGUCCCGUACGGAACG [U7G A37C], the yeast fitness came to 0.757.

In the case of GUUUCGUUGGCGUAAUGGUAACGCGUCUCCCUACUAAGGUGAAGACUGCGGGUUCGAGUCCCGUACGAAACG [C4U C33A A40U G68A], the yeast fitness was at most 0.5.

With GUUUCGUUGGCGUAAUGGUAACGCGUCUCCCUCCUAAGGACAAGACUGCGGGUUCGAGUCACGUACGGAACG [C4U G41C C61A], the yeast fitness was at most 0.5.

Turning to GUUCCGUUGGCGUAAUAGUCACGUGUCUCCCUCCUAAGGAGAAGACUGCGGGUUCGAGUCCCGUACGGAACG [G17A A20C C24U], the yeast fitness worked out at 0.562.

Consider GUUCCGUUGGCGUAAUGGUAACGUGUCUCCCUCCUAAGGGGAAGACUGCGGGUUCGAGUUCCGUCCGGAACG [C24U A40G C60U A65C], for which the yeast fitness is at most 0.5.

Take GUUCCGUUGACGUAAUAGUAACGCGUCUACCUCGUAAGGAGACGACUGCGGGUUCGAGUGCCGUACGGAACG [G10A G17A C29A C34G A43C C60G]: the yeast fitness was at most 0.5.

For the variant GUUCAGUUGGCGUAAUGGUAACGCGUCUCCCUUCUAAGGAGAAGAGUGCGGGUUCGAGUCCCGUACGGAACG [C5A C33U C46G], the yeast fitness is at most 0.5.

On to GUUCCGUUGGCGUCAUGGUAACGCGUCUCCCUCCUAAGGAGAGGACUGCGGGUUCGAGUCCCGUACGGCACG [A14C A43G A69C], for which the yeast fitness was at most 0.5.

For GUUCCCUUGGCGUAAUGGUAACGCGUCUCCCUCUUAAGGAGAAGACUGCGGCUUCGAGUCCCGUACGGAACG [G6C C34U G52C], the yeast fitness was 0.565.

Take GUUCCGUUGGCGUAAUGGUAACGCGUCUCCCUCUUAAAGAGAAGACUGCGGGUUCAAGUCCCGUACGGAACG [C34U G38A G56A]: the yeast fitness amounted to 0.611.

In the case of GUUCCGUUGGCGUAAUGGUUACGCGUCUGCCUCCUAGGGAGAAAACUGCGGGUUCGAGUCCCAUACGGAACG [A20U C29G A37G G44A G63A], the yeast fitness was at most 0.5.

On to GUUCCGUCGGCGUUAUGGUAACGCGUCUCACUCCUAAGGAGAAGACUGCGGGUUCGAGUCUAGUACGGAGCG [U8C A14U C30A C61U C62A A70G], for which the yeast fitness was determined as 0.532.

For the variant GUUCCAUUGGCGUAAUGAUAACCCGACUCUCUCCAAAGGAGAGGACUGCGGGUUCGAGUCCCGUACGGAACG [G6A G18A G23C U26A C30U U35A A43G], the yeast fitness is at most 0.5.

For GUUCCGUUGGCGUAAAGGUAACGCGUCUCCCUCCUAACGAGAAGACUGCGGGUUCGAGUCUCGCACGGAACG [U16A G38C C61U U64C], the yeast fitness was at most 0.5.

In the case of GUUCCGUUGGCGUGAUGGUAACGCGUCGCCCUCCUAAGGACAAGACUACGGGUUCGAGUCCCGCACGGAACG [A14G U28G G41C G48A U64C], the yeast fitness is at most 0.5.

For the variant GUUCCGUUGGCGUAAUGGUAACGCGUCUCCCUCCUAAGGAGAAGACUGCGGGUUCGAGUGCCGUAUGGAACG [C60G C66U], the yeast fitness is 0.599.

On to GUUCCAUUGGCGUAAUGGUAACGCGUCUCCCUCCUAAGGAAAAGACUGCGGGUUCGAGUGCCGUGCGGAACG [G6A G41A C60G A65G], for which the yeast fitness stood at 0.618.

In the case of GUUCCGUUAGCGUAAUGGUAACGCGUCUCCCUUCUAAGGAGAAGACUGCGGGUUGGAGUCCCGUACGGAACG [G9A C33U C55G], the yeast fitness stood at 0.66.

Turning to GUUCCGUUGGCGUAAUGGUAACGCGUCUCCCUCCUAAGGAGAAGACUGCGGGUUCGAAUCCCGUCCAGAACG [G58A A65C G67A], the yeast fitness is 0.643.

For GUUCCGUUGGCGUAAUGGUAACGCCUCUCCCUCCUAAGGAGAACACUGUGGGUUCGAGUCCCGUACGGAACG [G25C G44C C49U], the yeast fitness was found to be 0.505.

As for GUUCCGUUGGCGUAAUGGUAACGCCUCUCCCUCCUAUGGAGAAGACUACGGGUUCGAGUCUCGUACGGAACG [G25C A37U G48A C61U], the yeast fitness is at most 0.5.

Take GUUCCGUUGGCGUGAUGGUAUCGCGUCUCCCUCCUAAGGAGAAGACUGCGGGUUCCAGUCCCGUACGCAACG [A14G A21U G56C G68C]: the yeast fitness was found to be 0.637.

For GUUCCGUUGGCGUAAAGGUAACGCGUCUCCCUCAUAAGGAGAAGACUGCGGGUUCGAGUCCCGCACGGAACG [U16A C34A U64C], the yeast fitness worked out at 0.513.

For GUUCCGUUGGCGUAAUGAUACCGCGUCUCUCUCAUAAGGAGAAGACUGCGGGUUCGAGUCCCGUACGGAACG [G18A A21C C30U C34A], the yeast fitness is at most 0.5.

For the variant GGUCCGUUGGCGUAAUGGUAACGCGUCUCCCUCCUAAGGAGAAGACUCCGGCUUCGAGUCCGGUAUGGAACG [U2G G48C G52C C62G C66U], the yeast fitness is at most 0.5.

Take GUUCCGUUGCCGUAAUGGUAACGCGUCUCCCUCCUAAGGAGAAAACUGCGGGUUCGAGUCCCGUACGGAUCG [G10C G44A A70U]: the yeast fitness is at most 0.5.

As to GGUCCGUUGGCGUAAUGGUAACGAGUCUCCGUCCUAAGGAGAAGUCUGCGGGUUCGAGUCCCGUACGGAACG [U2G C24A C31G A45U], the yeast fitness is at most 0.5.

Consider GUUACGUUGGCGCAAUGGUCACGCGUCUCCCUCAUAAGCAGAUGACUGCGGGUUCGAGUCCCGUACGGAACG [C4A U13C A20C C34A G39C A43U], for which the yeast fitness was at most 0.5.

Consider GUUCCGUUGGCGUAAGGGUAAGGCGUCUCCCCCCUAAGGAGAAGACUGCGGGUUCGAGUCCCGUACGGAACG [U16G C22G U32C], for which the yeast fitness stood at 0.767.

As to GUUCGGCUGGCGUAAUGGUAACGCGUCUCCCUCCUAAGGAGAAGACUGCGGGUUCAUGUCCGGUACGGAACG [C5G U7C G56A A57U C62G], the yeast fitness was at most 0.5.

As to GUUCCGUUGGUGUAAUGGUAACGCGUCUCCCGCCUAAGGAGAAGACUGCGGGAUUGAGUCUCGUACGGAACG [C11U U32G U53A C55U C61U], the yeast fitness is at most 0.5.

On to GUUCCGUUGGCGUAAUGGUAACGCGUCUCCCUCCUAAGGAGAAGACUGCGGGUUCAAGUCCCGUACGGAACG [G56A], for which the yeast fitness amounted to 1.03.

In the case of GUUCCGUUGGCGUAAUGGUAACGCGUCUCCCUCCUAAGGAGAAGACUGCGGGUUCCAGUCCUGUACGGAACG [G56C C62U], the yeast fitness was determined as 0.913.

Turning to GUUCCGUUGGCGUAAUGGAAACGCGUCUCCCUCCUAAGCAGAAGACUGCGGGUUCGAGUCCCGUACGGUACG [U19A G39C A69U], the yeast fitness is 0.574.

Take GUUCCGUUGGCGUAAUGGUAGCGCGUCUCCCUCCUUAGGAGAAGACUGCGGGUUCGAGUCCCGUACGGAACG [A21G A36U]: the yeast fitness is 0.583.
